Source: ChEMBL document CHEMBL1144244, “Synthesis and biological activity of enantiomeric pairs of 5-[(E)-cycloalk-2-enylidenemethyl]thiolactomycin congeners” (Bioorg Med Chem Lett, 2008)
≈ marks a conversion by molar mass, not a printed value.

Columns and labels:
[1] = tested on: Staphylococcus aureus; test: Antibacterial activity against Staphylococcus aureus Smith by agar dilution method; format: functional
In short: (§1)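 MICs determined by agar dilution following CLSI guideline M7-A6 (2003).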

[2] = tested on: Moraxella catarrhalis; test: Antibacterial activity against Moraxella catarrhalis ATCC 25238 by agar dilution method; format: functional; in short: as §1
[3] = Inhibition of fatty acid synthase type 1 in human HepG2 cells assessed as [1-14C]acetate incorporation into cellular fatty acid; format: cell-based
[4] = tested on: Haemophilus influenzae; test: Antibacterial activity against Haemophilus influenzae IID983 by agar dilution method; format: functional; in short: as §1

Row | SMILES | MIC [1] [µg/mL] | MIC [2] [µg/mL] | IC50 [3] [µg/mL] | MIC [4] [µg/mL]
1 | C=C/C(C)=C/[C@]1(C)SC(=O)C(C)=C1O | > 128 | > 128 | 0.0437 (≈ 0.208 µM) | –
2 | CC1=C(O)[C@@](C)(/C=C2/C=CCCC2)SC1=O | > 64 | > 64 | > 0.08 | > 64
3 | C=C/C(C)=C/[C@@]1(C)SC(=O)C=C1O | > 128 | 16 (≈ 81.5 µM) | > 0.08 | 32 (≈ 163 µM)
4 | C=C/C(C)=C/[C@]1(C)SC(=O)C=C1O | > 128 | > 128 | 0.019 (≈ 0.0968 µM) | –
5 | C[C@]1(/C=C2/C=CCCCC2)SC(=O)C=C1O | > 64 | > 64 | 0.0133 (≈ 0.0563 µM) | > 64
6 | C[C@]1(/C=C2/C=CCCC2)SC(=O)C=C1O | > 64 | > 64 | 0.057 (≈ 0.256 µM) | > 64
7 | CC1=C(O)[C@](C)(/C=C2/C=C\CCCCC2)SC1=O | > 128 | 64 (≈ 242 µM) | 0.0116 (≈ 0.0439 µM) | > 128
8 | C=C1C(=O)OC(CCCCCCCC)C1C(=O)O (stereo unspecified) | – | – | 0.0074 (≈ 0.0291 µM) | –
9 | CC1=C(O)[C@@](C)(/C=C2/C=CCCCC2)SC1=O | > 64 | > 64 | 0.0254 (≈ 0.101 µM) | > 64
10 | CC1=C(O)[C@](C)(/C=C2/C=CCCC2)SC1=O | > 64 | > 64 | > 0.08 | > 64
11 | C[C@]1(/C=C2/C=C\CCCCC2)SC(=O)C=C1O | > 128 | 128 (≈ 511 µM) | 0.0195 (≈ 0.0779 µM) | > 128
12 | C[C@@]1(/C=C2/C=CCCC2)SC(=O)C=C1O | > 64 | > 64 | 0.0189 (≈ 0.085 µM) | > 64
13 | CC1=C(O)[C@@](C)(/C=C2/C=C\CCCCC2)SC1=O | > 128 | 64 (≈ 242 µM) | 0.0418 (≈ 0.158 µM) | > 128
14 | C[C@@]1(/C=C2/C=C\CCCCC2)SC(=O)C=C1O | > 128 | 64 (≈ 256 µM) | 0.0246 (≈ 0.0983 µM) | > 128
15 | CC1=C(O)[C@](C)(/C=C2/C=CCCCC2)SC1=O | > 64 | > 64 | 0.0149 (≈ 0.0595 µM) | > 64
16 | C[C@@]1(/C=C2/C=CCCCC2)SC(=O)C=C1O | > 64 | > 64 | 0.0226 (≈ 0.0956 µM) | > 64
17 | O=C(O)c1cn(C2CC2)c2cc(N3CCNCC3)c(F)cc2c1=O [CIPROFLOXACIN] | 0.063 (≈ 0.19 µM) | 0.031 (≈ 0.0936 µM) | – | 0.008 (≈ 0.0241 µM)
18 | C=C/C(C)=C/[C@@]1(C)SC(=O)C(C)=C1O [THIOLACTOMYCIN] | 128 (≈ 609 µM) | 0.25 (≈ 1.19 µM) | > 0.08 | 2 (≈ 9.51 µM)
